Experimental findings from ChEMBL document CHEMBL3392953, “Synthesis and biological evaluation of furanoallocolchicinoids” (J Med Chem, 2015) are described below.

Series [1] deals with Mus musculus. Put plainly: Toxicity in mouse MMTV-Wnt-1 cells implanted C57BL/6 mouse assessed as induction of weight loss at 0.4 mg/kg, iv once weekly for four weeks. It is filed as organism-based. Further details: dose 0.4 mg/kg, route intravenous. The following applies: in vivo. Put shortly:
(§1)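 C57BL/6 mice, 6–8 wk, inoculated subcutaneously with Wnt-1 tumor cells in 50 µl PBS into left inguinal fat pad under anesthesia. Treatment started at day 27 in mice with palpable tumors (n=7 per group). Compound in 200 µl saline given i.v. into orbital sinus at days 27, 34, 41, 48; controls received saline. Tumors measured by caliper twice weekly, volume (W²×L)/2. Study ended day 51.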

Series [2] concerns ASPC1. Kind of series: Induction of cell cycle arrest in human AsPC1 cells assessed as accumulation at G1 phase at 200 nM after 72 hrs by propidium iodide staining based flow cytometry (reference value: 65 +/ 3%). It is filed as functional.
The test system of series [3] is ASPC1. Put plainly: Induction of apoptosis in human AsPC1 cells assessed as mitochondria depolarization at 200 nM after 72 hrs by Hoechst 33342 and mitotracker red staining based confocal microscopy. The series is classed as functional, cell-based. In short, it runs like this:
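AsPC-1 cells grown overnight on coverslips, then cultured 72 h with compound at various concentrations in complete medium. Hoechst 33342 and MitoTracker Red added for 1 h; cells fixed in 1% paraformaldehyde, mounted in Mowiol, and examined by confocal microscopy for nuclear and mitochondrial morphology.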

The subject of series [4] is Jurkat. Kind of series: Induction of cell cycle arrest in human Jurkat cells assessed as accumulation at G1 phase at 200 nM after 72 hrs by propidium iodide staining based flow cytometry (reference value: 72 +/ 4%). The series is classed as functional.
Series [5] concerns Mus musculus. Put plainly: Toxicity in C57BL/6 mouse assessed as interphase microtubule de-stabilizing activity by measuring leakage of rhodamine through the gut at 1 mg/kg, iv co-administered with rhodamine B by fluorimetry. The series is classed as organism-based. Further details: dose 1 mg/kg, route intravenous. The settings on record: in vivo. Put shortly:
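Intact mice, 6–8 wk, 3 per group; compound dissolved in DMSO at 20 mM, 4 µl diluted into 200 µl saline (1 mg/kg), mixed with 50 µl rhodamine B, single i.v. injection; controls DMSO plus rhodamine B. Killed 4 h later; organs cut, extracted in 0.3N acid in ethanol 2 h at 37 °C, centrifuged, supernatant fluorescence read with 540 nm filter.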

Series [6] concerns HEK293. Kind of series: Induction of cell cycle arrest in HEK293 cells assessed as accumulation at G1 phase at 200 nM after 72 hrs by propidium iodide staining based flow cytometry (reference value: 76 +/ 5%). The series is classed as functional, Homo sapiens.
Series [7] is described as follows: (§2) Toxicity in ip dosed C57BL/6 mouse measured after 24 to 48 hrs. The settings on record: C57BL/6, mouse, in vivo. It is filed as organism-based. Put shortly:
(§3)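 Acute toxicity: single doses given i.p. or i.v. to 6–8 wk C57BL/6 mice to determine LD100 and LD50; lethality observed 24–48 h after injection.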

Series [8] concerns Mus musculus. The series is described as §2. The series is classed as organism-based. The settings on record: mouse, in vivo. Put shortly:
as §3

The test system of series [9] is ASPC1. Kind of series: Induction of cell cycle arrest in human AsPC1 cells assessed as G1/G2 phase ratio at 200 nM after 72 hrs by propidium iodide staining based flow cytometry (reference value: 1.9). The series is classed as functional.
The test system of series [10] is ASPC1. Kind of series: Induction of cell cycle arrest in human AsPC1 cells assessed as accumulation at G2/M phase at 200 nM after 72 hrs by propidium iodide staining based flow cytometry (reference value: 34 +/ 3%). It is filed as functional.
Series [11] is described as follows: Growth inhibition of mouse W1308 cells at 100 uM after 72 hrs by MTT assay. It is filed as functional. The following applies: W1308, 72 h, read-out: GI.
Series [12] is described as follows: Induction of apoptosis in mouse W1308 cells assessed as pre-apoptotic cells level at 200 nM after 48 hrs by 3,3'-dihexyloxacarbocyanine iodide and propidium iodide staining based flow cytometry (reference value: 17%). It is filed as functional.
For series [13], the system named is Mus musculus. Put plainly: Toxicity in mouse MMTV-Wnt-1 cells implanted C57BL/6 mouse assessed as induction of behavior changes at 0.4 mg/kg, iv once weekly for four weeks. The series is classed as organism-based. Also on record: dose 0.4 mg/kg, route intravenous. The following applies: in vivo. In short, it runs like this:
as §1

Series [14] relates to ASPC1. Put plainly: Induction of apoptosis in human AsPC1 cells at 200 nM after 72 hrs by propidium iodide staining based flow cytometry (reference value: 2.2 +/ 0.1%). The series is classed as functional.

Each structure is given as a SMILES string. Activity calls are given as the source filed them. The rule behind the calls is not given here.

In the case of `COc1cc2c(c(OC)c1OC)-c1cc3cc(CO)oc3cc1[C@@H](NC(C)=O)CC2`, the Activity result in series [1] is on record as “Non-toxic”; in series [2] it was 27%; in [4], 34%; in series [5] it was “Toxic”; in series [6] it was 22%; in [10] it was 72%. Further, the figures for the Activity in [12], in [13] and in [14] were 14%, “Non-toxic” and 1.2%, respectively. In addition, in series [3], the outcome was Active. The compound also displayed an LD50 in [7] of 0.3 mg/kg. In series [8], this compound had an LD100 of 0.8 mg/kg. Moreover, the Ratio in [9] was determined as 0.7. Further, the inhibition of growth at 100 µM in series [11] is 60%.
